Shown are actives, neighbours in structure and some others; about 4.3% of the full set was active somewhere.
STAT3 inh-1: inhibitors of IL-6 induced STAT3 signaling; U3A cells, IL-6 STAT3-luciferase reporter, luminescence; host cell line lacks STAT1; inhibition, % at 5.5 µM; actives 0.89% (n = 190,000); AID 862;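 active means inhibition above the mean inhibition across all screened compounds plus 3 SD, cut at about 44% in these data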;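 further: 0% = DMSO only wells and 100% = 100 µM nifuroxazide control wells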
STAT1 activator: STAT1 signaling activation; activation (% of control), % at 5.5 µM; actives 2.6% (n = 200,000); NIH 3T3 STAT1-luciferase reporter, IFN-gamma, luminescence; 100% = IFN-gamma alone, no compound;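 active means activation above the screen-wide mean activation plus 3 SD, cut at about 130% in these data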;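 further: raw ratio to IFN-gamma control signal so 100% means no change and 0% no light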
STAT1 blocker: reduces IFN-gamma driven STAT1 reporter signal; actives 0.35% (n = 200,000); NIH 3T3 STAT1-luciferase reporter, luminescence; inhibition, % at 5.5 µM;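 active means inhibition above a set limit, the mean inhibition across all tested compounds plus 3 SD, cut at about 34% in these data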;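 further: 0% = IFN-gamma with DMSO and 100% = IFN-gamma with 300 µM nifuroxazide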
STAT3 activator: activators of IL-6 induced STAT3 signaling | U3A cells, IL-6 STAT3-luciferase reporter, luminescence; 100% = signal with IL-6 EC80 alone | activation (% of control), % at 5.6 µM | actives 0.91% (n = 190,000);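 active means activation above the screen-wide mean of compound activation plus 3 SD, cut at about 130% in these data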;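 further: 0% = background luminescence of wells with medium and substrate only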
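system = STAT3-luciferase reporter U3A cells | reagent = IL-6 stimulus at 33 ng/mL final | timing = 1 h compound pre-exposure, 6 h IL-6 stimulation, 37 °C | measured by = luminescence | evaluation = % activation versus median of IL-6-stimulated wells | control set = IL-6-only wells as 100% reference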
STAT3 inh-2: confirmation of STAT3 signaling inhibitors. shares compounds with STAT3 inh-1. U3A cells, IL-6 STAT3 luciferase reporter, luminescence; cell line lacks STAT1. inhibition, % at 5.7 µM. actives 45% (n = 1,200). AID 1265;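 active means inhibition above the hit cutoff computed for the primary STAT3 screen, cut at about 44% in these data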;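 further: 0% = IL-6 plus DMSO and 100% = IL-6 plus nifuroxazide control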
NFkB inh STAT3ct: counter-screen for STAT3 inhibitors: NF-kappaB inhibition; inhibition, % at 5.7 µM; actives 36% (n = 1,200); shares compounds with STAT3 inh-1; AID 1308; HEK293T NF-kB luciferase reporter, TNF-alpha induced;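 active means inhibition above the mean of solvent-only control wells plus 3 SD, cutoff set per campaign, cut at about 13% in these data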;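 further: 0% = TNF-alpha with DMSO and 100% = TNF-alpha with MG high control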
STAT1 inh 2: inhibits STAT1, counter-screen to STAT3 inhibitors. shares compounds with STAT3 inh-1. NIH 3T3 STAT1-luciferase reporter, IFN-gamma induced, luminescence. inhibition, % at 5.7 µM. actives 27% (n = 1,200);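 active means inhibition above the mean plus 3 SD of solvent-only control wells, limit set per screening run, cut at about 16% in these data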;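 further: 0% = DMSO with IFN-gamma and 100% = nifuroxazide control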
The depositor's hits bear a star; nt = no result shown.

SMILES | STAT3 inh-1 | STAT1 activator | STAT1 blocker | STAT3 activator | STAT3 inh-2 | NFkB inh STAT3ct | STAT1 inh 2
COc1cccc(NC(=O)Nc2ccc3c(c2)nc(C)n3C)c1 | 54* | 92 | 7 | 57 | 12 | -15 | -39
O=C(NC1CC1)c1cc2c(s1)-c1ccccc1OC2 | 71* | 120 | -22 | 46 | 63* | -7 | -42
CCOc1ccc(/C=N/Nc2ccccn2)cc1 | 50* | 107 | -8 | 61 | 7 | -28 | -112
Oc1cccc(-c2nc3ccccc3s2)c1 | 74* | 103 | -3 | 42 | 37 | 13* | -12
CCCNc1nc(N)nc(-c2cc(Cl)ccc2OC)n1 | -8 | 97 | 3 | 107 | nt | nt | nt
O=C(Nc1ccc(N2CCOCC2)cc1N1CCOCC1)c1cccs1 | -5 | 95 | 1 | 104 | nt | nt | nt
Cc1ccc(CN2CCN(Cc3cccn3-c3ccccn3)CC2CCO)o1 (stereo unspecified) | 15 | 105 | -7 | 91 | nt | nt | nt
CC1CCCCN1C(=O)COC(=O)/C=C/c1ccc2ccccc2n1 (stereo unspecified) | -7 | 104 | -6 | 108 | nt | nt | nt
CCN(CC)C(=O)c1ccc(S(=O)(=O)N2CCC(c3nc4ccccc4s3)CC2)cc1 | 67* | 84 | 22 | 46 | 51* | 11 | 18*
O=C(Nc1ccc(NC(=O)c2ccco2)nc1)c1ccco1 | 54* | 99 | -1 | 57 | 5 | -22 | -62
Cn1cc([N+](=O)[O-])c(C(=O)Nc2nc(-c3ccc(Cl)cc3)cs2)n1 | 60* | 79 | 24 | 53 | 35 | 18* | 11
Cc1nnc(SCC(=O)Nc2cc(-c3cc(C)c(C)cc3C)nn2-c2ccccc2)s1 | -5 | 92 | 9 | 102 | nt | nt | nt
Cc1nn(C)c(C(=O)NCc2ccc(Cl)cc2)c1Cl | 56* | 78 | 26 | 55 | 65* | 14* | 20*
Cc1c(C(=O)N/N=C/c2ccccc2)[nH]c2ccc(Cl)cc12 | -1 | 106 | -4 | 99 | nt | nt | nt
COC(=O)c1ccc(-c2nc3cc(Cl)c(N)cc3s2)cc1 | 87* | 146* | -48 | 25 | 69* | 31* | -4
CCCOc1nc(C)cc(COC)c1C(N)=O | -7 | 103 | -6 | 110 | nt | nt | nt
N=c1cc(C2(O)CCCCC2)n2c(nc3ccccc32)s1 | 61* | 114 | -4 | 49 | 36 | 1 | -70
C=C(C)c1cccc(C(C)(C)NC(=O)NC2CC(C)(C)NC(C)(C)C2)c1 | -8 | 95 | 4 | 108 | nt | nt | nt
COc1ccc(C2C3=C(Nc4ncnn42)c2ccccc2CCC3)cc1 (stereo unspecified) | 8 | 94 | 6 | 98 | nt | nt | nt
COC(=O)c1ccc(-c2nc3ccccc3[nH]2)cc1 | 52* | 122 | -23 | 57 | 22 | -23 | -91
CCCCCN(C(=O)NC(=O)Nc1ccc(C)cc1)S(=O)(=O)c1ccccc1 | 0 | 102 | -2 | 96 | nt | nt | nt
O=[N+]([O-])c1ccc(N/N=C/c2sc(N3CCOCC3)nc2-c2ccccc2)c(S(=O)(=O)Nc2ccc(Cl)cc2)c1 | 81* | 90 | 10 | 31 | 71* | 48* | 54*
O=C(COc1ccc2ccc(=O)oc2c1)N1CCc2ccccc21 | 10 | 121 | -25 | 98 | nt | nt | nt
COc1ccc(-c2noc(CCCC(=O)O)n2)cc1 | 57* | 70 | 33 | 56 | 45* | 30* | 11
O=C(N/N=C/c1ccccc1)c1n[nH]c2c1CCCC2 | 56* | 102 | -5 | 58 | 15 | -7 | -86
SMILES | STAT3 inh-1 | STAT1 activator | STAT1 blocker | STAT3 activator | STAT3 inh-2 | NFkB inh STAT3ct | STAT1 inh 2
CC(=O)c1cccc(NC(=O)C2C3C=CC(C3)C2C(=O)O)c1 (stereo unspecified) | 2 | 98 | 0 | 100 | nt | nt | nt
CCCCC(=O)Nc1sc2c(c1C(N)=O)CCC2 | 6 | 116 | -17 | 98 | nt | nt | nt
Cc1ccc(-c2cc(=O)c3ccccc3[nH]2)cc1 | 5 | 102 | -2 | 94 | nt | nt | nt
CCc1ccc(-c2nc(-c3ccncc3)no2)cc1 | 57* | 116 | -18 | 58 | 29 | -14 | -99
Cc1cc(N2CCOCC2)ccc1/C=C1\NC(=O)N(CC(=O)Nc2ccccc2C)C1=O | -10 | 109 | -10 | 105 | nt | nt | nt
O=C(COc1ccc(Cl)cc1)Nc1ncc([N+](=O)[O-])s1 | 48* | 70 | 31 | 63 | 8 | -9 | -42
CCOC(=O)c1ccc2nc(NC(=O)c3ccco3)sc2c1 | 54* | 112 | -13 | 57 | 7 | -26 | -107
O=Nc1c2cc(-c3ccccc3)[nH]nc-2c2ccccc12 | 98* | 105 | -6 | 23 | 48* | 30* | -17
Cc1ccc(F)cc1NC(=O)C1CC(=O)N(CCc2ccccc2)C1 (stereo unspecified) | 9 | 97 | 3 | 95 | nt | nt | nt
CCOC(=O)COc1ccc(S(=O)(=O)NCc2ccncc2)cc1 | 70* | 80 | 26 | 43 | 55* | 12 | 23*
CCOc1ccc(-c2nnc(-c3ccc(OC)cc3)o2)cc1 | 8 | 105 | -8 | 95 | nt | nt | nt
O=C(N/N=C/C1CC=CCC1)c1cc(-c2cccnc2)nc2ccccc12 (stereo unspecified) | -5 | 93 | 9 | 108 | nt | nt | nt
Cc1ccccc1OCc1nc2ccccc2c(=O)n1N | 6 | 120 | -22 | 97 | nt | nt | nt
O=C(Cn1cc(SCc2cccc(Cl)c2)c2ccccc21)N1CCOCC1 | -14 | 106 | -7 | 114 | nt | nt | nt
O=C(Nc1ccc(N2CCN(C(=O)c3ccc(Cl)cc3)CC2)cc1)c1ccc2c(c1)OCCO2 | 87* | 88 | 13 | 29 | 79* | 29* | 12
CC1CCN(CC(=O)Nc2ccc(N3CCCCCC3)cc2)CC1 | -2 | 97 | 1 | 108 | nt | nt | nt
Cc1nn(C2CCS(=O)(=O)C2)c(Cl)c1/C=C/C(=O)OCC(=O)Nc1ccccc1OC(F)F (stereo unspecified) | 9 | 96 | 4 | 96 | nt | nt | nt
COc1ccc(N(C(=O)COc2ccc(C)cc2)S(=O)(=O)c2ccc(C)cc2)cc1 | -2 | 107 | -7 | 100 | nt | nt | nt
CCN(C(=O)CSc1nc2ccccc2c(=O)n1C(C)COC)C1CCS(=O)(=O)C1 (stereo unspecified) | -8 | 95 | 4 | 108 | nt | nt | nt
CC(=O)c1c(OC(=O)c2ccccc2Br)ccc2c(C)cc(=O)oc12 | 10 | 96 | 4 | 99 | nt | nt | nt
COc1ccc(-c2cn(-c3ccc(C)cc3C)c(=O)[nH]2)cc1OC | 20 | 90 | 10 | 86 | nt | nt | nt
CCC(O)C1CCN(C(=O)c2cc(COc3ccc4ncccc4c3)on2)CC1 (stereo unspecified) | 84* | 68 | 33 | 32 | 84* | 29* | 27*
Cc1ccn2c(C(=O)CSc3ccccc3)c(C)nc2c1 | 16 | 110 | -13 | 89 | nt | nt | nt
COc1ccc(O)c(C(=O)CC(=O)c2ccc(F)cc2)c1 | 77* | 110 | -11 | 35 | 27 | -10 | -112
O=C(Nc1ccc2c(c1)OCO2)N1CCN(Cc2ccco2)CC1 | 45* | 93 | 7 | 67 | 9 | -11 | -2

Bioassay records (PubChem BioAssay)
